ChEMBL document CHEMBL2150952 (J Med Chem, 2011)

Legend:
[1] = Drug uptake in eye of female rhesus monkey at 5 mg/kg, po measured 6 hrs post dose; format: ADME, organism-based, Macaca mulatta; design: dose 5 mg/kg, route oral; conditions: in vivo
[2] = Drug uptake in skin of Beagle dog at 5 mg/kg, po measured 6 hrs post dose; format: ADME, organism-based, Canis lupus familiaris, Zone of skin; design: dose 5 mg/kg, route oral; conditions: in vivo
[3] = Apparent permeability across pig LLC-PK1 cells; format: ADME, cell-based, Sus scrofa
Liver [4] = test: Drug uptake in liver of C57BL6 mouse at 10 mg/kg, po measured 6 hrs post dose; format: ADME, organism-based; design: dose 10 mg/kg, route oral; conditions: in vivo
Acyl-CoA desaturase 1 [5] = molecular target: T1, Acyl-CoA desaturase 1 (Rattus norvegicus, UniProt P07308); test: Inhibition of SCD-1 activity in Sprague-Dawley rat microsome assessed as reduction in [I-14C] stearoyl CoA desaturation by scintillation counting; format: microsomes
T1 sequence (P07308 whole entry): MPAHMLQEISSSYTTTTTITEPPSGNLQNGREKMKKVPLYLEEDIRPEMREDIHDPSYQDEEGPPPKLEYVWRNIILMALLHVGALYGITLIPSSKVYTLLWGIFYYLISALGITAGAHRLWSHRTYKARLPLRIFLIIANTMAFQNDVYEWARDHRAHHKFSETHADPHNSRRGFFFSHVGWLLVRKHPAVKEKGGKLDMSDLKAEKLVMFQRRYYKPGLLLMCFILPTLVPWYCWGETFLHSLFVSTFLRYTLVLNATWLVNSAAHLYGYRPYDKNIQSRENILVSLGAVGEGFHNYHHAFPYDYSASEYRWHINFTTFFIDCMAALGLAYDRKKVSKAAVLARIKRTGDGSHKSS

Mus musculus [6] = test: Antidiabetic activity in diet-induced obese C57BL6 mouse assessed as reduction in body weight gain at 60 mg/kg, po BID; format: functional; design: scale not given: the % may be the effect or the level left
Outline: (§1)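 Male C57/Bl6 mice were fed a high fat diet for at least 18 weeks from 6 weeks of age, then given vehicle (1% methocel, bid) for 7 days and randomized by body weight. Oral dosing (qd or bid) ran for 28 days, with n = 8–10/group. Body weight, food intake and skin/eye scores were recorded twice weekly.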

Mus musculus [7] = test: Toxicity in diet-induced obese C57BL6 mouse assessed as reduction in food intake at 20 to 60 mg/kg, po BID; format: organism-based; design: dose 20-60 mg/kg, route oral; conditions: in vivo
Outline: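 Obese male C57/Bl6 mice after at least 18 weeks of high fat diet and a 7-day vehicle run-in, randomized by body weight. Dosed orally at 20 or 60 mg/kg bid for 28 days (n = 8–10/group). Food consumption monitored twice weekly.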

Mus musculus [8] = test: Toxicity in diet-induced obese C57BL6 mouse assessed as adverse effect in skin at 20 to 60 mg/kg, po BID measured within 4 weeks; format: organism-based; design: dose 20-60 mg/kg, route oral; conditions: in vivo, 672 h
Outline: (§2)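 Male C57/Bl6 mice on high fat diet for at least 18 weeks from 6 weeks of age. Given 7 days vehicle run-in (1% methocel bid), then randomized by body weight and dosed orally at 20 or 60 mg/kg bid for 28 days (n = 8–10/group). Skin (hair loss/lesion) and eye (squint to closure) scored 0–3 twice weekly.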

[9] = Oral bioavailability in mouse; format: ADME, organism-based; conditions: in vivo
Outline: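 Fasted male C57BL6 mice given 2 mg/kg IV and 10 mg/kg PO. Plasma drug levels measured by LC-MS/MS, mean of n = 3 animals, and PK parameters derived from these.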

Mus musculus [10] = test: Antidiabetic activity in diet-induced obese C57BL6 mouse assessed as reduction in glucose AUC at 7 to 30 mg/kg, po administered 1 hr before oral glucose administration measured 2 hrs thereafter; format: functional; conditions: dose mg/kg 7-30
Outline: (§3)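 Male C57/Bl6 mice were kept on a high fat diet for at least 14 weeks from 6 weeks of age, then fasted 16 h. Compound was given orally 1 h before a 2 g/kg oral glucose load.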

Mus musculus [11] = test: Inhibition of SCD activity in liver of diet-induced obese C57BL6 mouse assessed as reduction in desaturation induces at 20 mg/kg, po BID administered for 4 weeks; format: functional; conditions: 672 h
[12] = Oral bioavailability in dog; format: ADME, organism-based, Canis lupus familiaris; conditions: in vivo
Zone of skin [13] = test: Drug uptake in skin of Sprague-Dawley rat at 10 mg/kg, po measured 6 hrs post dose; format: ADME, organism-based; design: dose 10 mg/kg, route oral; conditions: in vivo
Zone of skin [14] = test: Drug uptake in skin of C57BL6 mouse at 10 mg/kg, po measured 6 hrs post dose; format: ADME, organism-based; design: dose 10 mg/kg, route oral; conditions: in vivo
[15] = Oral bioavailability in rat; format: ADME, organism-based; conditions: in vivo
[16] = Drug uptake in eye of Beagle dog at 5 mg/kg, po measured 6 hrs post dose; format: ADME, organism-based, Canis lupus familiaris; design: dose 5 mg/kg, route oral; conditions: in vivo
[17] = Drug level in harderian gland of diet-induced obese C57BL6 mouse at 20 mg/kg, po BID; format: ADME, organism-based; design: dose 20 mg/kg, route oral; conditions: in vivo, read-out: Drug uptake
Outline: (§4)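 eDIO mice were dosed orally for 4 weeks, either 20 mg/kg bid or 5 mg/kg qd. Liver, Harderian gland and skin were taken at trough at study termination, and compound concentration was measured by LC-MS.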

Mus musculus [18] = test: Antidiabetic activity in diet-induced obese C57BL6 mouse assessed as reduction in glucose AUC at 7 to 10 mg/kg, po administered 1 hr before oral glucose administration measured 2 hrs thereafter; format: functional; conditions: dose mg/kg 7-10
Mus musculus [19] = test: Antidiabetic activity in po dosed diet-induced obese fasted C57BL6 mouse assessed as increase in glucose clearance administered 1 hr before glucose challenge measured 12 hrs thereafter by OGTT; format: functional; conditions: in the assay text read “2 hrs” for “12 hrs”; outline: as §3
Liver [20] = test: Drug uptake in liver of Beagle dog at 5 mg/kg, po measured 6 hrs post dose; format: ADME, organism-based, Canis lupus familiaris; design: dose 5 mg/kg, route oral; conditions: in vivo
[21] = Drug uptake in eye of C57BL6 mouse at 10 mg/kg, po measured 6 hrs post dose; format: ADME, organism-based; design: dose 10 mg/kg, route oral; conditions: in vivo
Mus musculus [22] = test: Antidiabetic activity in diet-induced obese C57BL6 mouse assessed as reduction in body weight gain at 20 mg/kg, po BID; format: functional; design: scale not given: the % may be the effect or the level left; outline: as §1
Acyl-CoA desaturase 1 [23] = molecular target: T1, Acyl-CoA desaturase 1; test: Inhibition of SCD-1 activity in Sprague-Dawley rat Hepatocytes expressing organic anion transporting polypeptides assessed as reduction in [I-14C] […] desaturation by scintillation counting; format: cell-based, Hepatocyte
Outline: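 Rat hepatocytes (4 × 10^6 cells/mL) were preincubated with compound for 15 min at 37 °C/5% CO2. 14C-stearic acid (final 0.5 μCi/mL) was then added for 1 h with shaking. Cells were washed, hydrolyzed in 2N NaOH at 75 °C for 1 h, acidified and extracted. Radiolabeled oleic and stearic acids were quantified by HPLC with flow scintillation detection. Mean of at least n = 3.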

Liver [24] = test: Drug level in liver of diet-induced obese C57BL6 mouse at 20 mg/kg, po BID; format: ADME, organism-based; design: dose 20 mg/kg, route oral; conditions: in vivo, read-out: Drug uptake; outline: as §4
[25] = Drug uptake in liver of female rhesus monkey at 5 mg/kg, po measured 6 hrs post dose; format: ADME, organism-based, Macaca mulatta; design: dose 5 mg/kg, route oral; conditions: in vivo
Mus musculus [26] = test: Toxicity in diet-induced obese C57BL6 mouse assessed as adverse effect in eye at 20 to 60 mg/kg, po BID measured within 4 weeks; format: organism-based; design: dose 20-60 mg/kg, route oral; conditions: in vivo, 672 h; outline: as §2
Mus musculus [27] = test: Antidiabetic activity in diet-induced obese C57BL6 mouse assessed as reduction in glucose AUC at 3 to 7 mg/kg, po administered 1 hr before oral glucose administration measured 2 hrs thereafter; format: functional; conditions: dose mg/kg 3-7
Liver [28] = test: Drug uptake in liver of Sprague-Dawley rat at 10 mg/kg, po measured 6 hrs post dose; format: ADME, organism-based; design: dose 10 mg/kg, route oral; conditions: in vivo
[29] = Drug uptake in skin of female rhesus monkey at 5 mg/kg, po measured 6 hrs post dose; format: ADME, organism-based, Macaca mulatta, Zone of skin; design: dose 5 mg/kg, route oral; conditions: in vivo
[30] = Drug uptake in eye of Sprague-Dawley rat at 10 mg/kg, po measured 6 hrs post dose; format: ADME, organism-based; design: dose 10 mg/kg, route oral; conditions: in vivo
Acyl-CoA desaturase 1 [31] = molecular target: T1, Acyl-CoA desaturase 1; test: Inhibition of rat SCD-1

Drug uptake [1]: Active | Drug uptake [2]: Active | Papp [3]: 3.8 ×10⁻⁶ cm/s | Drug uptake (Liver [4]): Active | IC50 (Acyl-CoA desaturase 1 [5]): 3 nM | bioavailability [9]: 12% | bioavailability [12]: 40% | Drug uptake (Zone of skin [13]): Active | Drug uptake (Zone of skin [14]): Active | bioavailability [15]: 28% | Drug uptake [16]: Active | concentration [17]: 900 nM | Drug uptake (Liver [20]): Active | Drug uptake [21]: Active | IC50 (Acyl-CoA desaturase 1 [23]): 68 nM | concentration (Liver [24]): 5000 nM | Drug uptake [25]: Active | Drug uptake (Liver [28]): Active | Drug uptake [29]: Active | Drug uptake [30]: Active | IC50 (Acyl-CoA desaturase 1 [31]): 3 nM
SMILES: O=C(O)Cn1nnc(-c2cc(N3CCC(Oc4cc(F)ccc4Br)CC3)no2)n1 [MK-8245]
Activity (Mus musculus [6]): 5% | Activity (Mus musculus [7]): Non-toxic | Activity (Mus musculus [8]): Non-toxic | inhibition (INH) (Mus musculus [10]): 89% | inhibition in vivo at 20 mg/kg (Mus musculus [11]): 63% | inhibition (INH) (Mus musculus [18]): 60% | ED50 (Mus musculus [19]): 7 mg/kg | Activity (Mus musculus [22]): 5% | Activity (Mus musculus [26]): Non-toxic | inhibition (INH) (Mus musculus [27]): 36%
